Compound activity (PubChem)
CASP6 VEID inh = blocks human caspase-6 cleavage activity; P55212; purified caspase-6, Z-VEID-R110 cleavage fluorescence; inhibition, % at 12.5 µM; 0.53% of 350,000 active;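 active = mean inhibition across replicates at least about 35%, with every replicate also reaching that limit, limit read from the data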;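 also: 0% = median of neutral control wells and 100% = no fluorescence left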
UHRF1 binding = human UHRF1 methylated DNA binding inhibitors. UHRF1 binding to methylated oligo, TR-FRET. inhibition, % at 4.4 µM. 0.75% of 370,000 active; in the data active = inhibition above about 21%;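 also: UHRF1 SRA domain binding a hemimethylated CpG hairpin DNA probe; 0% = median of test compound wells and 100% = reference inhibitor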
TDP2 inh = blocks human TDP2 phosphodiesterase activity | O95551 | recombinant TDP2, T5PNP hydrolysis, p-nitrophenol absorbance 415 nm | inhibition, % at 12.8 µM | 0.34% of 370,000 active;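 active = inhibition above the mean of all tested compounds plus 3 SD, set per campaign, cut at about 25% in these data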;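 also: 0% = DMSO with enzyme and 100% = buffer with substrate but no TDP2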
Target sequence (O95551 whole entry, looked up): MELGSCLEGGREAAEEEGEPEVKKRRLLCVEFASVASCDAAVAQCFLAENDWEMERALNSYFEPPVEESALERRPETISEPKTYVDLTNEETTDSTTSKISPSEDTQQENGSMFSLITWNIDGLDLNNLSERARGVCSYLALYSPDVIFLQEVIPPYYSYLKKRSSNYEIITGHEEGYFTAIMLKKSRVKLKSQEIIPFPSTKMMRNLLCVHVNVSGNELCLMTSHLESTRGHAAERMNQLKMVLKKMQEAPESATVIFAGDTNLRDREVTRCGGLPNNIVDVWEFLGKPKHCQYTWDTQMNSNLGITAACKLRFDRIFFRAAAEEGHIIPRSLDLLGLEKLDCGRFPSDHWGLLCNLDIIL
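test system = human TDP2 enzyme | input = TDP2 enzyme at 120 nM final | medium = 50 mM Tris-HCl pH 7.5 with Mg2+, KCl, DTT, BSA | also added = T5PNP substrate, 5 mM | times = 2 h at 37 °C | technique = epi absorbance | benchmarks = high control without enzyme, low control DMSO plus TDP2 | replication = each compound tested once, singlicate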
NSD2 HMT inh = inhibitors of human histone methyltransferase NSD2; O96028; AID 743445; inhibition, % at 12.5 µM; 0.54% of 310,000 active; NSD2 peptide methylation, AlphaScreen, 120 min; in the data active = inhibition above about 50%
LEDGF integ inh = blocks HIV-1 LEDGF/p75-dependent DNA integration; 0.64% of 370,000 active; inhibition, % at 3.7 µM; TR-FRET IN-LEDGF/p75 DNA integration, Eu/Cy5; AID 743269;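 active = inhibition above the screen-wide mean plus 3 SD, cut at about 13% in these data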;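 also: signal is the Cy5 over europium emission ratio at 671 and 618 nm; 0% = plate median of compound wells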
MBD2 DNA inh = MBD2-methylated oligo binding inhibition; Q9UBB5; TR-FRET, MBD2 binding to methylated oligonucleotide; inhibition, % at 4.4 µM; 0.31% of 370,000 active; in the data active = inhibition above about 13%
* = called active by the depositor; / = no result shown. Only some compounds are listed: those with a hit (about 1.9% of all), similar ones and a draw of the others.

SMILES	CASP6 VEID inh	UHRF1 binding	TDP2 inh	NSD2 HMT inh	LEDGF integ inh	MBD2 DNA inh
COc1cccc(CNC(=O)CCC2CCCN(C(=O)c3ccoc3)C2)c1 (stereo not drawn)	3	25*	1	1	-5	11
CCC(=O)Nc1ccc2c(c1)C(=O)N(C)C[C@H](OC)[C@@H](C)CN(C(C)=O)[C@@H](C)CO2	-2	/	/	/	/	/
O=C(Nc1cccc(NC(=O)c2ccc(F)cc2)c1)c1ccc(F)cc1	-4	-3	-1	-1	-4	-7
Nc1cc(C(Cl)=C(Cl)Cl)c(S(N)(=O)=O)cc1S(N)(=O)=O	76*	-1	5	/	1	-1
CCC(=O)NC1=C(NC(C)c2ccccc2)C(=O)c2ccccc2C1=O (stereo not drawn)	/	12	11	-3	1	-6
CCc1ccc(S(=O)(=O)N2CCN(Cc3ccco3)CC2)cc1	-5	1	3	1	-6	5
CC(C)NC(=O)c1ccc(CSCc2ccccc2Cl)o1	2	25*	5	1	-3	1
O=C1Cc2ccccc2C(=O)N1Nc1ccccc1	49*	-4	-1	/	-2	-7
C[C@H]1CN([C@@H](C)CO)C(=O)CCCn2nncc2CO[C@H]1CN(C)C(=O)Nc1ccc(F)cc1	2	/	/	/	/	/
O=C(CC1CC1)N1CC2(C1)[C@H](c1ccccc1)[C@H](CO)N2C(=O)c1cnccn1	0	/	/	/	/	/
O=C(C[C@H]1C=C[C@@H](NC(=O)C2CC2)[C@H](CO)O1)NC1CCC1	1	/	/	/	/	/
COC1(OC)C(/C=C/c2ccc(C)cc2)C(C#N)(C#N)C1(OC)OC (stereo not drawn)	/	21*	4	/	1	8
COC(=O)c1ccc2nc(-c3cccc(Br)c3)c(Cc3ccsc3)n2c1	-7	21*	3	/	2	8
COc1ccc(S(=O)(=O)N(C)C[C@H]2Oc3ccc(NS(=O)(=O)c4ccc(F)cc4)cc3CC(=O)N([C@H](C)CO)C[C@H]2C)cc1	7	/	/	/	/	/
CNC(=O)c1ccccc1NC(=O)C1CC(=O)N(C(C)C)C1 (stereo not drawn)	66*	0	4	1	0	-4
C[C@@H]1CN([C@H](C)CO)S(=O)(=O)c2ccc(-c3ccccc3)cc2O[C@@H]1CN(C)Cc1ccccc1C(=O)O	-4	/	/	/	/	/
O=C(NCC(c1ccco1)N1CCc2ccccc2C1)c1ccc(Cl)cc1 (stereo not drawn)	63*	-4	4	0	2	-6
CC(C)C#Cc1cnc2c(c1)C(=O)N([C@@H](C)CO)C[C@@H](C)[C@H](CN(C)C(=O)c1ccccc1F)O2	0	/	/	/	/	/
COc1ccc(-c2noc(C(C)n3nc(C)c([N+](=O)[O-])c3C)n2)cc1OC (stereo not drawn)	/	-3	4	1	-4	4
C[C@@H]1CCCCO[C@@H](CN(C)C(=O)NC2CCCCC2)[C@@H](C)CN([C@@H](C)CO)C(=O)c2cc(NC(=O)NC3CCCCC3)ccc2O1	0	/	/	/	/	/
O=C(NC1CCCCC1)C(c1ccncc1)N(Cc1ccc2c(c1)OCO2)C(=O)c1cnsn1 (stereo not drawn)	/	21*	-10	0	12	0
FC(F)(F)c1ccccc1Cc1c(C2CCCCC2)nc2c3ccccc3ccn12	1	22*	-14	/	3	3
Cc1ccc(N(C)S(=O)(=O)c2ccc(-c3cnc(C4CC4)o3)cc2)cc1	2	23*	10	1	1	5
COc1cc(C(=O)OCC(=O)Nc2c(C)n(C)n(-c3ccccc3)c2=O)c([N+](=O)[O-])cc1OC	0	32*	0	2	6	2
CC(C)NC(=O)N(C)C[C@H]1OCCCC[C@H](C)Oc2ccc(NC(=O)Nc3cccc4ccccc34)cc2C(=O)N([C@H](C)CO)C[C@@H]1C	-2	/	/	/	/	/
SMILES	CASP6 VEID inh	UHRF1 binding	TDP2 inh	NSD2 HMT inh	LEDGF integ inh	MBD2 DNA inh
COc1ccccc1CNC(=O)COC(=O)c1ccc([N+](=O)[O-])o1	35*	-5	2	0	1	-6
CC1(C#CC[N+]2(C)CCCCC2)CCC2C(O1)c1ccccc1OC2(C)C (stereo not drawn)	-12	24*	7	45	5	8
C[C@@H]1CN([C@H](C)CO)S(=O)(=O)c2ccc(Br)cc2O[C@H]1CN(C)CC1CCCC1	0	/	/	/	/	/
Cc1csc(=O)n1CC(=O)OCC(=O)NCc1ccc(F)cc1	59*	3	-20	-1	-7	-1
CCOC(=O)c1ccc(NC(=O)O[C@H]2[C@H](OC(=O)Nc3ccc4c(c3)OCO4)[C@@H](OC(=O)Nc3ccc4c(c3)OCO4)[C@@H](OC)O[C@@H]2CO)cc1	3	/	/	/	/	/
Cc1nc2ccc(NC(=O)CCC3CCCC3)cc2s1	81*	0	3	-2	-5	1
CC(=O)c1coc2c1cc(O)c1ccccc12	/	1	11	/	-2	-3
